Tests used:
Carbonic anhydrase 12 [1] = target: T1, Carbonic anhydrase 12 (Homo sapiens, UniProt O43570); assay: Binding affinity to human recombinant CA12 catalytic domain assessed as dissociation rate constant after 30 secs by surface plasmon resonance assay
Carbonic anhydrase 12 [2] = target: T1, Carbonic anhydrase 12; assay: Binding affinity to human recombinant CA12 catalytic domain assessed as association rate constant after 30 secs by surface plasmon resonance assay; conditions: read-out: kon (M-1-s-1)
Carbonic anhydrase 13 [3] = target: T2, Carbonic anhydrase 13 (Homo sapiens, UniProt Q8N1Q1); assay: Binding affinity to human recombinant CA13 assessed as dissociation rate constant after 30 secs by surface plasmon resonance assay
Carbonic anhydrase 7 [4] = target: T3, Carbonic anhydrase 7 (Homo sapiens, UniProt P43166); assay: Binding affinity to human recombinant CA7 assessed as dissociation rate constant after 30 secs by surface plasmon resonance assay
Carbonic anhydrase 7 [5] = target: T3, Carbonic anhydrase 7; assay: Binding affinity to human recombinant CA7 assessed as association rate constant after 30 secs by surface plasmon resonance assay; conditions: read-out: kon (M-1-s-1)
Carbonic anhydrase 2 [6] = target: T4, Carbonic anhydrase 2 (Homo sapiens, UniProt P00918); assay: Binding affinity to human recombinant CA2 expressed in Escherichia coli assessed as association rate constant after 30 secs by surface plasmon resonance assay; conditions: read-out: kon (M-1-s-1)
Carbonic anhydrase 13 [7] = target: T2, Carbonic anhydrase 13; assay: Binding affinity to human recombinant CA13 assessed as association rate constant after 30 secs by surface plasmon resonance assay; conditions: read-out: kon (M-1-s-1)
Carbonic anhydrase 2 [8] = target: T4, Carbonic anhydrase 2; assay: Binding affinity to human recombinant CA2 expressed in Escherichia coli assessed as dissociation rate constant after 30 secs by surface plasmon resonance assay
Carbonic anhydrase 1 [9] = target: T5, Carbonic anhydrase 1 (Homo sapiens, UniProt P00915); assay: Binding affinity to human recombinant CA1 expressed in Escherichia coli assessed as association rate constant after 30 secs by surface plasmon resonance assay
Outline: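 Full-length enzyme amine-coupled to a carboxymethyl-dextran chip (75 µg/mL in 10 mM sodium acetate pH 5, about 6000 RU). SPR at 25 °C in PBST pH 7.4 with 2% DMSO. Ligands injected as 2-fold series, 15.6–2000 nM, at 30 or 90 µL/min. Association 30 s, dissociation 180 s. Regeneration with 200 µM sulphanilamide. ka from non-linear fit to a one-step binding model with mass transport.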

Carbonic anhydrase 1 [10] = target: T5, Carbonic anhydrase 1; assay: Binding affinity to human recombinant CA1 expressed in Escherichia coli assessed as dissociation rate constant after 30 secs by surface plasmon resonance assay
Outline: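 CA I immobilized by amine coupling (75 µg mL−1 in 10 mM sodium acetate, pH 5) to about 6000 RU. SPR run at 25 °C in PBST with 2 % DMSO, pH 7.4. Ligand given as 2-fold series, 15.6–2000 nM, at 30 or 90 µL min−1. Association 30 s, dissociation 180 s; sulphanilamide 200 µM regeneration where needed. kd from non-linear fit to one-step binding with mass transport.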

T3 sequence (P43166 whole entry): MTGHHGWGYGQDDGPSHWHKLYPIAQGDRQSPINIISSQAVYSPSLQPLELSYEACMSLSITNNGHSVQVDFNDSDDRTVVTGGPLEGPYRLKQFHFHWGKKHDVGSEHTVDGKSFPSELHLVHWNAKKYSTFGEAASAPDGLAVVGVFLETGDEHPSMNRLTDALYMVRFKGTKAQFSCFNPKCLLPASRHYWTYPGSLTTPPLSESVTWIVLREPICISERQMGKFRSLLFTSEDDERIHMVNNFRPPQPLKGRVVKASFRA
T1 sequence (O43570 whole entry, the tested form may be a part): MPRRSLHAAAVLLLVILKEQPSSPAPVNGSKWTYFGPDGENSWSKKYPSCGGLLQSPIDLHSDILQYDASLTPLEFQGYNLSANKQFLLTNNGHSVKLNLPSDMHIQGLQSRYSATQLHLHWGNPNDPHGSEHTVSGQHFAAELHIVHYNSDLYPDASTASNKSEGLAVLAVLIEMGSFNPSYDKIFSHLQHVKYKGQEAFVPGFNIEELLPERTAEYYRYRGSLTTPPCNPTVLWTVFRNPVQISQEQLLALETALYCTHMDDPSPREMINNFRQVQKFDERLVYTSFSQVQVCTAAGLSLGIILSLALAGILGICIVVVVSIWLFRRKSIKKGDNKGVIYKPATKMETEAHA
T5 sequence (P00915 whole entry): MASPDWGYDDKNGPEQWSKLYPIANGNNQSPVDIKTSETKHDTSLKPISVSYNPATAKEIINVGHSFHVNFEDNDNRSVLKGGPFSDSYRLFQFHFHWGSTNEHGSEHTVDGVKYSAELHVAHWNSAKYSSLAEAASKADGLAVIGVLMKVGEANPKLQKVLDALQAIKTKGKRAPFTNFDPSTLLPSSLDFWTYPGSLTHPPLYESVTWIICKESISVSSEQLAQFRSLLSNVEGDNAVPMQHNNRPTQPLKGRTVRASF
T2 sequence (Q8N1Q1 whole entry): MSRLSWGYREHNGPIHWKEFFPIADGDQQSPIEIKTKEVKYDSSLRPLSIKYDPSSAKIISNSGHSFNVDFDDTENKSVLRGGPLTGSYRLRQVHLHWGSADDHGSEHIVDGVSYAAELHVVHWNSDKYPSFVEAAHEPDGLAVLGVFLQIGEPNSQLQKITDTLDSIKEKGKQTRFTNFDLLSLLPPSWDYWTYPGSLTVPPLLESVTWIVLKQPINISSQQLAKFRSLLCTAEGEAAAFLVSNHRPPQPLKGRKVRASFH

Compound	koff (Carbonic anhydrase 12 [1]) [s⁻¹]	kon (Carbonic anhydrase 12 [2]) [M⁻¹ s⁻¹]	koff (Carbonic anhydrase 13 [3]) [s⁻¹]	koff (Carbonic anhydrase 7 [4]) [s⁻¹]	kon (Carbonic anhydrase 7 [5]) [M⁻¹ s⁻¹]	kon (Carbonic anhydrase 2 [6]) [M⁻¹ s⁻¹]	kon (Carbonic anhydrase 13 [7]) [M⁻¹ s⁻¹]	koff (Carbonic anhydrase 2 [8]) [s⁻¹]	kon (Carbonic anhydrase 1 [9]) [M⁻¹ s⁻¹]	koff (Carbonic anhydrase 1 [10]) [s⁻¹]
CC(C)(C)Nc1c(F)c(S(N)(=O)=O)c(F)c(F)c1S(=O)(=O)CCc1ccccc1 [carbonic anhydrase (CA) inhibitors, benzenesulphonamide ligand, 15]	0.011	180000								
CCCS(=O)(=O)c1c(F)c(F)c(S(N)(=O)=O)c(F)c1NC1CCCCCCC1 [carbonic anhydrase (CA) inhibitors, benzenesulphonamide ligand, 13]			0.0079	0.002	49000	86000	510000	0.0087		
COc1ccc(CNc2c(F)c(F)c(F)c(F)c2S(N)(=O)=O)cc1 [carbonic anhydrase (CA) inhibitors, benzenesulphonamide ligand, 15]			0.022	0.14	30000	390000	100000	0.026	110000	0.0066
CNc1c(F)c(S(N)(=O)=O)c(F)c(F)c1S(=O)(=O)CCc1ccccc1 [carbonic anhydrase (CA) inhibitors, benzenesulphonamide ligand, 14]	0.14	1.5e+06		0.013	290000	1.3e+06		0.0082	390000	0.01
NS(=O)(=O)c1c(F)c(F)c(N2CCCCC2)c(F)c1F [carbonic anhydrase (CA) inhibitors, benzenesulphonamide ligand, 16]	0.041	880000	0.011	0.071	2.6e+06	1.4e+06	920000	0.0093		
CCCSc1c(F)c(F)c(S(N)(=O)=O)c(NC2CCCCCCC2)c1F [carbonic anhydrase (CA) inhibitors, benzenesulphonamide ligand, 12]	0.05	130000		0.01	20000					
